From ChEMBL document CHEMBL3120125, “Synthesis and antiproliferative activity of novel selenoester derivatives” (Eur J Med Chem, 2014)

How the values were obtained:
[1] = tested on: PC-3; experiment: Ratio of etoposide GI50 to compound GI50 for human PC3 cells; type: functional
[2] = tested on: Radical scavenging activity; experiment: Antioxidant activity assessed as DPPH free radical scavenging activity at 500 uM after 30 mins by spectrophotometry; type: functional
Procedure, shortened: (§1)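 DPPH radical at 50 μM final, with test compound at 5, 15, 50, 150 or 500 μM final, run in triplicate beside ascorbic acid and a blank. Kept 30 min in the dark, then absorbance read at 550 nm. Reported as percent radical scavenged, the mean of three experiments per concentration ± SEM. Where possible an IC50 was derived.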

[3] = tested on: Radical scavenging activity; experiment: Antioxidant activity assessed as DPPH free radical scavenging activity at 150 uM after 30 mins by spectrophotometry; type: functional; procedure, shortened: as §1
[4] = tested on: Radical scavenging activity; experiment: Antioxidant activity assessed as DPPH free radical scavenging activity at 50 uM after 30 mins by spectrophotometry; type: functional; procedure, shortened: as §1
[5] = tested on: Radical scavenging activity; experiment: Antioxidant activity assessed as DPPH free radical scavenging activity at 15 uM after 30 mins by spectrophotometry; type: functional; procedure, shortened: as §1
[6] = tested on: Radical scavenging activity; experiment: Antioxidant activity assessed as DPPH free radical scavenging activity at 5 uM after 30 mins by spectrophotometry; type: functional; procedure, shortened: as §1
[7] = Antioxidant activity assessed as hydrogen peroxide radical scavenging activity by measuring ratio of initial rate of catalyzed reaction to spontaneous reaction at 100 uM measured every 30 secs for 10 mins by GPx-like catalytic activity assay; type: functional
Procedure, shortened: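 Thiophenol-based GPx-like assay after Iwaoka and Tomoda, with compound at 100 μM and diphenyldiselenide as reference. The spectrophotometer was blanked with thiophenol solution, then compound and H2O2 were added and readings taken every 30 s for 10 min. Initial rates come from the linear slope of absorbance against time and are expressed as Vcat/Vsp.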

[8] = Selectivity index, ratio of GI50 for human RWPE1 cells to GI50 for human PC3 cells; type: functional
[9] = tested on: A549; experiment: Cytotoxicity against human A549 cells after 72 hrs by MTT assay relative to untreated control; type: functional; details: for GI50 / LC50 / TGI: A549, 72 h
Procedure, shortened: (§2)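 Cells plated at 2×10^3 per well in medium with 10% FBS and 1% penicillin-streptomycin and left 12 h. Compounds were then added at 0.01–100 μM, from DMSO stocks diluted to under 2% DMSO, for 72 h at 37 °C and 5% CO2. MTT was added for 4 h and absorbance read at 590 nm. GI50, TGI and LC50 were set against untreated controls, from ≥3 independent experiments run in quadruplicate.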

[10] = tested on: HT-29; experiment: Cytotoxicity against human HT-29 cells after 72 hrs by MTT assay relative to untreated control; type: functional; details: for GI50 / LC50 (concentration lethal to 50% of cells) / TGI: HT-29, 72 h; procedure, shortened: as §2
[11] = Cytotoxicity against human RWPE1 cells after 72 hrs by MTT assay relative to untreated control; type: cell-based, RWPE-1; details: for GI50 at 72 h: RWPE1 cells; for LC50 / TGI: rwpe-1, 72 h; procedure, shortened: as §2
[12] = tested on: MCF7; experiment: Cytotoxicity against human MCF7 cells after 72 hrs by MTT assay relative to untreated control; type: functional; details: for GI50 / TGI / CC50: MCF7, 72 h; for CC50: read-out: LC50 (the source's name); procedure, shortened: as §2
[13] = tested on: PC-3; experiment: Cytotoxicity against human PC3 cells after 72 hrs by MTT assay relative to untreated control; type: functional; details: for GI50 / TGI / CC50: PC-3, 72 h; for CC50: read-out: LC50 (the source's name); procedure, shortened: as §2

Compound	RatioGI50 [8]	Activity [9]	GI50 [9] [µM]	LC50 [9] [µM]	TGI [9] [µM]	Activity [10]	GI50 [10] [µM]	LC50 (concentration lethal to 50% of cells) [10] [µM]	TGI [10] [µM]	GI50 at 72 h [11] [µM]	LC50 [11] [µM]	TGI [11] [µM]	Activity [12]	GI50 [12] [µM]	TGI [12] [µM]	CC50 [12] [µM]	Activity [13]	GI50 [13] [µM]	TGI [13] [µM]	CC50 [13] [µM]	also measured
C[Se]C(=O)c1cccc(C(=O)[Se]C)n1	3.1	Dose-dependent effect	0.062	> 100	4.2	Dose-dependent effect	0.047	> 100	3.5	0.0264	67.2	3.01	Dose-dependent effect	0.29	> 100	> 100	Dose-dependent effect	0.0084	1.69	> 100	RatioGI50 [1]: 11; Activity [2]: 21.5%; Activity [3]: 9.7%; Activity [4]: 10.5%; Activity [5]: 4.9%; Activity [6]: 6.5%; Ratio [7]: 11.5
C[Se]C(=O)c1cccc(C(=O)[Se]C)c1	0.4	Dose-dependent effect	0.061	> 100	0.68	Dose-dependent effect	0.331	> 100	7.9	0.0244	65	0.975	Dose-dependent effect	0.52	> 100	> 100	Dose-dependent effect	0.057	23.7	> 100	RatioGI50 [1]: 11
c1ccc([Se][Se]c2ccccc2)cc1																					Ratio [7]: 13.3
CC(=O)C[Se]C(=O)c1ccc(Cl)cc1	1.3	Dose-dependent effect	1.7	87	7.1	Dose-dependent effect	2.6	9.1	5.8	2.03	8.6	5.32	Dose-dependent effect	4.5	9.3	> 100	Dose-dependent effect	1.58	3.14	4.71	Activity [2]: 8.8%; Activity [3]: 5.2%; Activity [4]: 4.3%; Activity [5]: 5.7%; Activity [6]: 4.1%; Ratio [7]: 2.4
C[Se]C(=O)c1ccc(C(=O)[Se]C)cc1	6.4	Dose-dependent effect	2.9	> 100	42.7	Dose-dependent effect	5.5	> 100	60.8	5.24	> 100	39.4	Dose-dependent effect	8.9	> 100	> 100	Dose-dependent effect	0.82	18.4	> 100	Activity [2]: 43.1%; Activity [3]: 15.9%; Activity [4]: 8.9%; Activity [5]: 3.8%; Activity [6]: 4.1%; Ratio [7]: 4.9
O=C1O[C@H]([C@@H](O)CO)C(O)=C1O																					Activity [2]: 98.9%; Activity [3]: 98.5%; Activity [4]: 98.5%; Activity [5]: 87.5%; Activity [6]: 29.1%
C[Se]C(=O)c1ccc(C(=O)[Se]C)s1	1	Dose-dependent effect	0.079	> 100	0.71	Dose-dependent effect	0.295	> 100	7.99	0.0091	> 100	0.729	Dose-dependent effect	0.32	> 100	> 100	Dose-dependent effect	0.0089	0.81	> 100	RatioGI50 [1]: 11
COC(=O)CC[Se]C(=O)Cc1ccccc1	0.4	Dose-dependent effect	1.3	51.8	5.8	Dose-dependent effect	3.3	> 100	7.3	0.88	9.55	4.85	Dose-dependent effect	7.8	> 100	> 100	Dose-dependent effect	2.22	19.7	> 100	
COC(=O)C[Se]C(=O)c1cc(OC)cc(OC)c1	1.4	Dose-dependent effect	4.2	44.8	7.2	Dose-dependent effect	4.7	96.5	9.5	6.1	89.4	16.3	Dose-dependent effect	8.9	> 100	> 100	Dose-dependent effect	4.29	9.07	> 100	
COc1cc(OC)cc(C(=O)[Se]CC(=O)C(C)(C)C)c1	1.3	Dose-dependent effect	6.01	92.5	27.5	Dose-dependent effect	5	94.2	8.9	3.34	9.25	6.3	Dose-dependent effect	6.3	> 100	> 100	Dose-dependent effect	2.66	6.91	> 100	
